Here are results for eight compounds from ChEMBL document CHEMBL1141447, “Nitrogen-containing verticillene diterpenoids from the Taiwanese soft coral Cespitularia taeniata” (2007).

Molecules are shown by their SMILES. ≈ marks a conversion by molar mass, not a printed value. Calls of active or inactive are those of the source. The calls are words filed in the database; no cut-off is given here.

For one experiment, the system named is Staphylococcus aureus. Put plainly: Antimicrobial activity against Staphylococcus aureus 209P. The format is functional, organism-based.
The test system of a further experiment is Micrococcus luteus. Put plainly: Antimicrobial activity against Micrococcus luteus IFM2066. The experiment is classed as functional.
A further experiment has as its system KB. The experiment can be described thus: Cytotoxicity against human KB cells at 3.7 ug/ml after 48 hrs. The format is functional, cell-based. A digest of the protocol: (§1)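 KB (human oral epidermoid carcinoma) or L1210 (mouse leukemia) cells were incubated at 37 °C for 48 h in medium with graded concentrations of compound, dissolved in 0.6% Me2SO. IC50 was read from a plot of log concentration against growth rate of the treated cells.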

A further experiment deals with L1210. The experiment can be described thus: Cytotoxicity against mouse L1210 cells at 5.1 ug/ml after 48 hrs. The format is functional, cell-based. A digest of the protocol: as §1
The subject of a further experiment is Cryptococcus neoformans. Put plainly: Antimicrobial activity against Cryptococcus neoformans IFM46914. The experiment is classed as functional.
Experiment [1] relates to Trichophyton benhamiae. Put plainly: Antimicrobial activity against Trichophyton mentagrophytes. The experiment is classed as functional, Arthroderma benhamiae.
The test system of experiment [2] is Trichophyton benhamiae. The experiment can be described thus: Antimicrobial activity against Trichophyton mentagrophytes IFM45110. The experiment is classed as functional, Arthroderma benhamiae.

In the case of `C=C1CC[C@@H]2CCC3=C([C@@H](C/C(C)=C/[C@@H](O)C1)NC3=O)C2(C)C` [CESPITULACTAM D], the outcome in the experiment on Staphylococcus aureus, in the experiment on KB and with L1210 was inactive. In addition, inhibition of growth in the experiment with Micrococcus luteus (MIC) required 4.16 µg/mL (≈ 13.2 µM).

On to `C=C1CC[C@@H]2CC[C@@H]3C(=O)N(CCc4ccc(O)cc4)C(=C3C2(C)C)C/C(C)=C/[C@@H](O)C1` [CESPITULACTAM K], for which the result in the experiment with Staphylococcus aureus was inactive. For the same compound, the minimal inhibitory concentration (MIC) against Micrococcus luteus and in the experiment with Cryptococcus neoformans was 4.16 µg/mL (≈ 9.55 µM) throughout. In addition, the outcome with KB and in the experiment on L1210 was Active.

Take `C=C1CC[C@@H]2CCC3=C([C@@H](C/C(C)=C/[C@@H](OC(C)=O)C1)NC3=O)C2(C)C` [CESPITULACTAM E]: the outcome in the experiment on Staphylococcus aureus, in the experiment with KB and in the experiment with L1210 was inactive. Besides, in the experiment with Trichophyton benhamiae [1], the lowest concentration to inhibit growth (MIC) was 4.16 µg/mL (≈ 11.6 µM).

In the case of `C=C1CC[C@@H]2CCC3C(=O)N/C(=C/C(C)CC(=O)C1)C3(O)C2(C)C` (stereo partly drawn), the result in the experiment with Staphylococcus aureus, with KB and with L1210 was inactive. Also, in the experiment with Cryptococcus neoformans, 4.16 µg/mL (≈ 12.6 µM) was the least that counted as inhibitory (MIC).

As to `C=C1CC[C@@H]2CCC3=C(C2(C)C)[C@@](O)(C/C(C)=C/[C@@H](O)C1)NC3=O`, the outcome in the experiment on Staphylococcus aureus, in the experiment with KB and with L1210 was inactive.

Consider `C=C1CC[C@@H]2CCC3=C([C@@H](C/C(C)=C/[C@@H](O)C1)N(C)C3=O)C2(C)C`, for which the result in the experiment with Staphylococcus aureus, in the experiment with KB and with L1210 was inactive.

For `C=C1CC[C@@H]2CCC3=C([C@@H](C/C(C)=C/[C@@H](O)C1)N(CCc1c[nH]c4ccccc14)C3=O)C2(C)C` [CESPITULACTAM J], the result with Staphylococcus aureus, in the experiment with KB and with L1210 was inactive. Further, the minimal inhibitory concentration (MIC) in the experiment on Micrococcus luteus, with Cryptococcus neoformans and with Trichophyton benhamiae [1] was 4.16 µg/mL (≈ 9.07 µM) throughout.

With `C=C1CC[C@@H]2CCC3=C(C2(C)C)[C@@](O)(C/C(C)=C/[C@@H](O)C1)N(CC)C3=O` [CESPITULACTAM G], the outcome with Staphylococcus aureus, in the experiment with KB and in the experiment on L1210 was inactive. The MIC (commonly the lowest concentration found to suppress growth) against Trichophyton benhamiae [2] was 2.08 µg/mL (≈ 5.79 µM).
